Screens as filed in PubChem BioAssay.
The list is not random: actives were taken first. Their share in the collection is about 0.7%.
FN deposition inh: inhibitors of fibronectin matrix deposition, primary screen, AH1F cells, Alexa488-fibronectin fluorescence, plate reader | AH1F fibroblasts, overnight | inhibition, % at 12.6 µM | 0.086% of 350,000 active;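 active means mean inhibition across replicates of 30% or more, regardless of how many single replicates reach that level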
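test system = AH1F fibroblasts assembling fluorescent fibronectin matrix | quantity = 10000 AH1F cells per well | buffer or medium = DMEM plus 2% serum, read in PBS | doses = single dose, pinned | incubation = 1 h cell attachment, overnight exposure to compound and label | detection = fluorescence at 485 nm excitation, 525 nm emission | read-out basis = inhibition from reduced deposited-fibronectin fluorescence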
RAD52 anneal inh: RAD52 DNA annealing inhibitors, primary screen, biochemical, FRET, single point, set 2. DNA repair protein RAD52 homolog (Homo sapiens), P43351. recombinant RAD52 DNA annealing, FRET fluorescence. inhibition, % at 18.7 µM. 0.46% of 360,000 active. AID 651710, 2012;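 active means every replicate showing at least 50% inhibition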
CaV13 ICDI inh: Disruptors of the CACNA1D IQ motif to Ca2+-dependent inactivation inhibitor domain association, primary screening, Förster resonance energy transfer in intact living …; HEK cells, CFP/YFP FRET ICDI-IQ, plate reader, 10 min; percent FRET-ratio fall versus neutral wells; inhibition, % at 12.3 µM; 0.098% of 340,000 active;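 active means mean replicate inhibition of at least 30% and at least 1% of replicates passing that level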
RAD54 inh: inhibitors of human RAD54 branch migration, primary screen, biochemical, fluorescence, single point; DNA repair and recombination protein RAD54-like (Homo sapiens), Q92698; RAD54 Holliday junction branch migration, FAM/BHQ fluorescence; inhibition, % at 10.4 µM; 0.14% of 360,000 active; AID 602329, 2012;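 active means mean normalized replicate activity at least 40 and at least half of replicates scoring 40 or more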;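 further: inhibitors cause a drop in the FAM fluorescence signal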
Target sequence (Q92698 whole entry, looked up): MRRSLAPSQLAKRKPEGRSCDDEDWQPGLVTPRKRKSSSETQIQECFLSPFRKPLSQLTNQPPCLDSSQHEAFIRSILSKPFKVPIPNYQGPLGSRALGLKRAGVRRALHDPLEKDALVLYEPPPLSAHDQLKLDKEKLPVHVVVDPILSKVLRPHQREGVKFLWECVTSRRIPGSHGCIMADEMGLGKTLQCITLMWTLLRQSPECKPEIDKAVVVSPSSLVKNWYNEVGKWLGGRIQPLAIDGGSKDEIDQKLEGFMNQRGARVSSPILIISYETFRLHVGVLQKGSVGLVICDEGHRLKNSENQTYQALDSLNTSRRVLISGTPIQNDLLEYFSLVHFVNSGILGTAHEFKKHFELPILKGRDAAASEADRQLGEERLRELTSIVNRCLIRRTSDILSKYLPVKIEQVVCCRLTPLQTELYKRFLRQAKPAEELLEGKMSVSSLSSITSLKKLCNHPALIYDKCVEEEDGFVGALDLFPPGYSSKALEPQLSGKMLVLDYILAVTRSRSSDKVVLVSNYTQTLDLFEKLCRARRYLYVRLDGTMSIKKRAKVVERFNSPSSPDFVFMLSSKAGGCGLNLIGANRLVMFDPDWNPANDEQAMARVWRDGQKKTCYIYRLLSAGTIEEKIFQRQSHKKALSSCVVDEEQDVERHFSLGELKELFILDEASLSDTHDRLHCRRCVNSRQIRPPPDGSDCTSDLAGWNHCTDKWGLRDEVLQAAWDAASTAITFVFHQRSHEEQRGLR
Glyco luc inh: increase of ERlucT glycosylation luciferase signal, primary screen, N-linked glycosylation inhibitor project, D54 ERlucT cells, luminescence, set 2; D54 ERlucT glycosylation luciferase reporter, 24 h; percent of 100 nM tunicamycin response; reporter increase, % at 12.5 µM; 0.23% of 360,000 active; AID 588692, 2011;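 active means mean luciferase reporter signal, scaled so untreated is 0 and the glycosylation-blocking control 100, at or above a set limit in every replicate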;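 further: luciferase carries N-glycosylation sites so blocking glycosylation raises the light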
Numbers stand for hits; n = inactive; x = no result shown; + = active, no number; ! = not confirmed by another sample.

SMILES | FN deposition inh | RAD52 anneal inh | CaV13 ICDI inh | RAD54 inh | Glyco luc inh
OC[C@@H]1[C@H](c2ccc(C#Cc3cccnc3)cc2)[C@H]2CN(Cc3ccccc3F)CCCCN12 | x | 53.9 | x | n | x
CC(C)CC#Cc1ccc2c(c1)O[C@@H](CN(C)C(=O)c1ccccc1F)[C@H](C)CN([C@@H](C)CO)S2(=O)=O | x | n | x | n | x
CCN(CC)CCCN(C(=O)c1ccccc1C)c1nc(-c2ccc(OC)cc2)cs1 | n | n | n | n | n
COc1cc(/C=C2/C(=O)N(C)C(=S)N2C)ccc1OCc1cccc(F)c1 | n | n | n | n | 34
Cc1ccccc1-c1cnc2c(c1)C(=O)N([C@@H](C)CO)C[C@H](C)[C@@H](CN(C)C(=O)CC1CC1)O2 | n | x | x | x | x
CCOC(=O)C1=C(C)Nc2nc3ccccc3n2C1c1ccncc1 (stereo not drawn) | 14 | x | n | n | n
CNC(=O)C[C@H]1CC[C@@H]2[C@@H](COc3ccc(NC(=O)c4ccccc4Cl)cc3C(=O)N2C)O1 | x | n | x | n | x
C#CCOCCOCCOCCNc1nc(N2CCN(C(=O)CCCCCCCCCCNC(=O)Cn3cc(CCCCCN)nn3)CC2)nc(N2CCN(C(=O)CCCCCCCCCCNC(=O)[C@@H](CCSC)n3cc(CCO)nn3)CC2)n1 | x | 52.3 | x | n | n
COc1cc2c(cc1OC)C(c1ccccc1)N(C(=O)c1cccc(S(C)(=O)=O)c1)CC2 (stereo not drawn) | n | n | n | x | 66.9
N#Cc1cccc(-c2ccc(C3[C@@H]4CN(Cc5ccccc5)C[C@H]3N4)cc2)c1 (stereo partly drawn) | n | x | x | x | x
O=C(COc1ccc2ccc(=O)oc2c1)Nc1ccc(N2CCCCC2)cc1 | n | 66.0 | n | n | n
OCC1OC(n2cnc3c(SCc4ccccc4)ncnc32)C(O)C1O (stereo not drawn) | n | n | n | x | 113
CCCC1=Nc2cc(C(=O)NCCCN3CCN(C)CC3)ccc2Sc2ccccc21 | n | n | n | n | n
Fc1cccc(-c2ccc(C3[C@@H]4CN(Cc5ccccc5F)C[C@H]3N4)cc2)c1 (stereo partly drawn) | n | 82.8! | x | x | x
CCOc1ccc(NC(=O)c2ccc(N3CC4CC(C3)c3cccc(=O)n3C4)c(NC(=O)c3ccncc3)c2)cc1 (stereo not drawn) | n | n | n | n | n
Cc1ccc(S(=O)(=O)N(C)C[C@@H]2OCCCC[C@@H](C)Oc3ccc(NS(=O)(=O)c4cccs4)cc3C(=O)N([C@@H](C)CO)C[C@@H]2C)cc1 | n | n | x | n | x
CCCCN(CC)CCNC(=O)c1cc2c(=O)[nH]c3ccccc3c2s1 | n | n | n | n | n
CCCNC(=O)Nc1ccc2c(c1)OC[C@H](C)N(Cc1ccc(-c3ccccn3)cc1)C[C@H](C)[C@H](OC)CN(C)C2=O | n | n | x | n | x
CCn1c(SCC(=O)Nc2ccc(C(C)=O)cc2)nc2c([nH]c3ccccc32)c1=O | n | n | n | n | 92
CCN1CCN(Cc2ccc(NC(=O)c3ccc(C)c(NC(=O)c4ccno4)c3)cc2C(F)(F)F)CC1 | n | n | n | n | n
Cc1noc(C)c1NC(=O)N(C)C[C@H]1Oc2ccc(NS(=O)(=O)c3cccs3)cc2C(=O)N([C@@H](C)CO)C[C@@H]1C | x | n | x | n | x
CN(C)CCCN1C(=O)c2cccc3c(Br)ccc(c23)C1=O | n | n | n | x | 40.0
CC(C)C(=O)Nc1ccc2c(c1)C(=O)N(C)[C@H]1CC[C@@H](CC(=O)NCCCN(C)C)O[C@@H]1CO2 | x | n | x | n | x
O=C(COc1ccc2c(-c3ccccc3)cc(=O)oc2c1)N[C@@H](Cc1c[nH]c2ccc(O)cc12)C(=O)O | x | n | x | n | 50
COc1ccccc1CN1C[C@@H]2N[C@H](C1)C2c1ccc(-c2ccc(C#N)cc2)cc1 (stereo partly drawn) | n | n | x | x | x
SMILES | FN deposition inh | RAD52 anneal inh | CaV13 ICDI inh | RAD54 inh | Glyco luc inh
Nc1ccc2nc(-c3ccccc3)c(-c3ccccc3)nc2c1 | n | n | n | n | 32.7
CN(C)CC(=O)N1[C@@H]2c3ccc(-c4ccc(F)cc4)c(=O)n3C[C@@H]2[C@@H](CO)[C@@H]1C(=O)NC1CCC1 | x | n | x | n | x
Cc1ccc(S(=O)(=O)c2ccc([N+](=O)[O-])o2)cc1 | 48.6 | n | n | x | n
O=C(C[C@@H]1CC[C@H](NC(=O)c2ccc3c(c2)OCO3)[C@H](CO)O1)NCc1ccc(Cl)cc1 | x | n | x | n | x
CC=Cc1ccc2n(c1=O)C[C@@H]1[C@@H](CO)[C@H](C(=O)NCc3ccc4c(c3)OCO4)[C@H]2N1C(=O)C1CC1 (mixture of isomers) | x | 55 | x | n | x
C[C@@H]1CN([C@@H](C)CO)C(=O)c2cccc(NC(=O)Nc3ccc(C(F)(F)F)cc3)c2O[C@@H]1CN(C)C(=O)Nc1cccc2ccccc12 | 35.6 | n | x | n | x
N#Cc1ccc(-c2ccc(C3[C@@H]4CN(Cc5ccccc5F)C[C@H]3N4)cc2)cc1 (stereo partly drawn) | n | 83.7! | x | x | x
COc1ccc(NC(=O)N2CCCCN3[C@H](CO)[C@H](c4ccc(C#Cc5ccccc5)cc4)[C@H]3C2)cc1 | x | 95.0 | x | n | x
N=c1oc2cc(O)ccc2cc1C(=O)Nc1ccc(Cl)cc1 | n | n | 113 | n | n
Cc1cccc2sc(NNC(=O)c3ccc(S(=O)(=O)N4CCc5ccccc5C4)cc3)nc12 | n | n | n | n | n
COc1ccc(S(=O)(=O)Nc2ccc3c(c2)C(=O)N([C@@H](C)CO)C[C@@H](C)[C@H](CN(C)Cc2ccc(C(=O)Nc4ccccc4N)cc2)OCCCC[C@@H](C)O3)cc1 | x | 55.3 | x | n | x
O=C(C[C@@H]1C[C@@H]2c3cc(NS(=O)(=O)c4ccccc4)ccc3O[C@@H]2[C@H](CO)O1)NC1CCCC1 | n | n | x | n | x
Fc1cccc(CN2C[C@@H]3N[C@H](C2)[C@@H]3c2ccc(-c3cccc(F)c3)cc2)c1 | n | 86.3 | x | x | x
COCC(=O)N1CCC2(CC1)CN(C(=O)Cc1ccccc1)[C@H](CO)c1c2c2ccc(OC)cc2n1C | x | n | x | x | x
O=C(NCc1ccccn1)[C@@H]1[C@@H](CO)[C@@H]2Cn3c(cccc3=O)[C@H]1N2CC1CCCC1 | x | n | x | x | x
Nc1nc(SCc2ccccc2)c2ncn(C3OC(CO)C(O)C3O)c2n1 (stereo not drawn) | x | n | n | n | n
CC(C)NC(=O)N(C)C[C@@H]1OCCCC[C@H](C)Oc2ccc(N(C)C)cc2C(=O)N([C@H](C)CO)C[C@@H]1C | n | n | x | n | x
Cc1cccc2sc(NNC(=O)c3ccc(S(=O)(=O)N4CCCC(C)C4)cc3)nc12 (stereo not drawn) | n | n | 43 | n | n
CN(C)CCCNC(=O)C[C@@H]1CC[C@@H]2[C@@H](COc3ccc(NC(=O)c4cccc(F)c4)cc3C(=O)N2C)O1 | n | n | x | n | x
CC(C)C[C@H]1CNC(=O)C(=O)N1C[C@@H]1CCCN1C[C@H](CC(C)C)N1C[C@H](Cc2ccc(O)cc2)N(CCc2ccccc2)C(=O)C1=O | + | n | n | x | x
COc1cc(C(=O)OCC#N)ccc1OCc1c(C)noc1C | n | n | n | n | 31
